The series is described as follows: Toxicity liver stage against HepG2, at 10uM. The class given is cell-based. Set-up: test concentration 10 uM, cell line HepG2-A16-CD81EGFP. The settings on record: human, HepG2-A16-CD81EGFP cells; read-out: INHIBITION
The gist of the method:
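Uninfected HepG2-A16-CD81EGFP cells, 3 × 10^3 per well, 1536-well, plated on prespotted compound at 10 μM final, parasite-free screening media added to match infected plates; puromycin 10 μM positive, DMSO 0.5% negative; run in parallel with 48 h PbLuc assay at 37 °C, 5% CO2; viability by CellTiter-Glo luminescence, normalized to controls.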
As for `O=C1NCCCCC1Sc1ccc(F)cc1F` (configuration not stated), the cytotoxicity at 10 µM is -8.01%. Turning to `COCc1cn(C[C@H]2C[C@@H]3CCN2C[C@@H]3C(=O)N2CCOCC2)nn1`, the cytotoxicity at 10 µM was 4.45%.

Regarding `Cc1cccc(OC2CCN(S(=O)(=O)Cc3cccc(F)c3)CC2)n1`, the cytotoxicity at 10 µM was -7.79%. For `COC1(CNS(=O)(=O)c2ccccc2Cl)CCSC1` (configuration not stated), the cytotoxicity at 10 µM was -7.48%.

With `Cc1nc(N(C)C)nc(C)c1NC(=O)c1ccco1`, the cytotoxicity at 10 µM was 1.14%. With `O=C(NCCCO)C1CC(=O)N(c2n[nH]c3cccc(F)c23)C1` (configuration not stated), the cytotoxicity at 10 µM was -1.07%. Regarding `CCS(=O)(=O)N1Cc2nccn2CC(Cn2nc(C)nc2C)C1` (configuration not stated), the cytotoxicity at 10 µM is -2.34%. To `O=C(CCc1ccccc1)N1CCn2cc(Cn3cncn3)nc2C1` belongs -0.881%; to `CC1CCCCN1C(=O)c1ccn(COc2ccc(F)cc2)n1` (configuration not stated), 4.7%; to `CC(C)(C)NC(=O)N1CCN(Cc2cccnc2)CC1`, 10.3%. To `c1ccc2c(N3CCSCC3)cnnc2c1` belongs -4.02%; to `CCN1CCN(C(=O)COCc2nc(-c3ccncc3)no2)CC1`, -8.72%; to `CCCC(=O)NCCc1nc2cc(-c3ccc(OC)cc3)ncn2n1`, 5.26%. As for `CCOCC(=O)N1C[C@@H](O)[C@H](N2CCN(c3ccccc3)CC2)C1`, the cytotoxicity at 10 µM was 7.43%. To `Cc1c[nH]nc1C1CN(Cc2cnn(-c3ccccc3C(=O)O)c2)C1` belongs 3.32%; to `COCCN1CCCC(C)(c2cc(O)[nH]n2)C1` (configuration not stated), 10.8%. For `Cc1nccc(C2CN(S(=O)(=O)N(C)C)C2)n1` the value was -5.44%. As to `CNc1cc(C)nc(C2COCCN2CCc2ccccc2)n1` (configuration not stated), the cytotoxicity at 10 µM was determined as 2.52%.

As to `CNc1ncc(C(=O)N2CCOC(C(=O)NC3CCCC3)C2)cn1` (configuration not stated), the cytotoxicity at 10 µM is 12.2%. For `Cc1ccc(N(C)[C@@H]2CC[C@@H]3CN(C(=O)Cc4cccs4)C[C@@H]32)nn1` the value was -13.5%; for `CCCn1cc(C(=O)N2CCCC2(C)c2nc(C)cc(C)n2)cn1` (configuration not stated), 4.28%; for `c1cc(N2CCCC2c2cnccn2)ncn1` (configuration not stated), -22.4%.

`O=c1c2sccc2nc2n1CCN(Cc1cccs1)CC2`: the cytotoxicity at 10 µM came out at 4.27%.

As to `Cc1nccn1-c1ccc(NS(=O)(=O)c2cnn(C(C)C)c2)cn1`, the cytotoxicity at 10 µM was -5.05%. For the compound `O=C(c1ccncc1)N1CCCN(Cc2nnc(C3CC3)o2)CC1`, the cytotoxicity at 10 µM came out at 1.91%. To `CCC1CCCCCN1C(=O)c1coc(S(=O)(=O)N(C)C)c1` (configuration not stated) belongs 1.66%; to `CC(C)(C)c1nnc(NCC(=O)N2CCc3sccc3C2)s1`, 5.62%; to `COCC(O)CN1CCC(NC(=O)c2cscc2C)CC1` (configuration not stated), -4.51%. For `COCCN(C(=O)c1ccc(OC)cc1)c1ccc(C#N)cc1`, the cytotoxicity at 10 µM amounted to 7.81%. As for `Cc1ccc(N2CCCN(C(=O)c3cc(CC(C)C)n[nH]3)CC2)nn1`, the cytotoxicity at 10 µM was -14.6%.

Turning to `COCCC(=O)NCC(O)c1c(F)cccc1F` (configuration not stated), the cytotoxicity at 10 µM was -2.38%.

As to `Cc1cc(OCC(=O)NCc2ccc(F)cc2)nnc1C`, the cytotoxicity at 10 µM is -9.27%.

As for `O=C(OCc1cccs1)c1cccc(C(=O)N2CCCC2)n1`, the cytotoxicity at 10 µM is -1.11%. For `O=C(O)c1csc(S(=O)(=O)N2CCN(Cc3c(F)cccc3Cl)CC2)c1` the value was -2.56%; for `COC(=O)c1oc(CNC(C)(C)CO)cc1C`, 10.5%. Consider `CCc1ccc(CNC(=O)CCNS(=O)(=O)c2cn(C)c(C)n2)s1`, for which the cytotoxicity at 10 µM was determined as 6.13%. Consider `CNC(=O)CN1CCN(C(=O)Nc2ccc(C)s2)CC1`, for which the cytotoxicity at 10 µM was -13.3%. For the compound `Cc1noc(C)c1CC(=O)N1CCCC(c2noc(C(C)C)n2)C1` (configuration not stated), the cytotoxicity at 10 µM turned out to be 1.48%. `CCn1nc(C)c(CNC(=O)NCC(C)(O)c2ccco2)c1C` (configuration not stated): the cytotoxicity at 10 µM is -10.8%. Consider `COC(=O)c1ccc(Cl)c(NS(=O)(=O)c2cn(C)cn2)c1`, for which the cytotoxicity at 10 µM is 11.9%. To `Cc1nn(C)c(Cl)c1C1CCCN1CC(=O)N1CCCCC1` (configuration not stated) belongs 0.347%. For `Cc1cc(CN2CCN(C(=O)C(C(C)C)n3cncn3)CC2)no1` (configuration not stated) the value was -9.88%. To `CC(C)c1nc(CN2CCN(C(=O)CC3CCCCC3)CC2)no1` belongs -0.95%. Regarding `Cc1csc(NC(=O)c2cccnc2N2CCOCC2)n1`, the cytotoxicity at 10 µM was -4.75%. To `CCN(CC)C(=O)CCNC(=O)c1ccccc1N1CCOCC1` belongs -0.768%; to `Cc1cccc(CNCCOc2ccc(S(C)(=O)=O)cc2)c1`, -0.302%; to `CS(=O)(=O)NCC1CCCN(C(=O)c2ccc3c(c2)CCCC3)C1` (configuration not stated), -3.54%. Take `Cn1c(=O)oc2ccc(NC(=O)N3CCc4ccccc4C3)cc21`: the cytotoxicity at 10 µM is -5.66%. For the compound `Cc1ccccc1C1CN(c2cnn(C)c(=O)c2Cl)CCO1` (configuration not stated), the cytotoxicity at 10 µM was -19.4%.

In the case of `OC(COc1ccc2c(c1)OCO2)CN1CC(n2cccn2)C1` (configuration not stated), the cytotoxicity at 10 µM was -6.17%. Consider `Cc1nnc2n1CCN(C(=O)CN1C(=O)CCOc3ccccc31)C2`, for which the cytotoxicity at 10 µM came to 4.48%. For the compound `CCCN1CCC(C(=O)NCCN(CC)c2ccccc2C)CC1`, the cytotoxicity at 10 µM is 15.7%.

With `Cc1cnn(CCC(=O)Nc2cccnc2N2CCC(CO)CC2)c1`, the cytotoxicity at 10 µM was -2%.

As for `O=C(NC1CCN(c2ncccn2)CC1)c1cccc(-n2ccnc2)c1`, the cytotoxicity at 10 µM is -1.17%. On to `CC(=O)c1ccc(OCC(=O)NC(C)CCc2ccco2)cc1` (configuration not stated), for which the cytotoxicity at 10 µM was -9.96%.

On to `Cc1cc(NC(=O)NCCc2ccsc2)n(C)n1`, for which the cytotoxicity at 10 µM is 12.3%. As for `CCOCC1c2c(ncn2C)CCN1C(=O)c1ccoc1` (configuration not stated), the cytotoxicity at 10 µM was -103%. Turning to `O=C(c1cocn1)N1CCC[C@]2(C[C@@H](OCC3CC3)CO2)C1`, the cytotoxicity at 10 µM was -76.4%.

On to `O=C(c1ccsc1)N1CC[C@@H](N2CCOCC2)[C@@H]1Cc1ccccc1`, for which the cytotoxicity at 10 µM was -71.8%. For `COc1ccccc1OC1CCN(c2ccncc2)CC1`, the cytotoxicity at 10 µM was 3.33%.

Turning to `COCCN(CCOC)C(=O)c1c[nH]nc1-c1cccc(F)c1`, the cytotoxicity at 10 µM is -0.25%. As to `CCc1cc(N2C[C@H](C3CC3)[C@@H](N)C2)nc(N2CCCC2)n1`, the cytotoxicity at 10 µM came out at 0.334%. Regarding `CS(=O)(=O)CCN1C[C@H](NC(=O)c2cnc(O)cn2)[C@@H](C2CC2)C1`, the cytotoxicity at 10 µM came out at 9.24%.

Consider `CC(C)CN(Cc1cnn(C)c1)C(=O)C1COc2ccccc2C1` (configuration not stated), for which the cytotoxicity at 10 µM came out at 0.956%.

For the compound `CC1(Cc2ccccn2)NCCc2[nH]cnc21` (configuration not stated), the cytotoxicity at 10 µM was -5.18%.

With `CC(C)(O)c1cn(C2CCN(C(=O)CCC(F)(F)F)CC2)nn1`, the cytotoxicity at 10 µM was 1.93%. Regarding `CN(Cc1ccon1)c1nc(-c2ccccn2)nc2c1CCNCC2`, the cytotoxicity at 10 µM is -2.45%. As to `COC(=O)C(C)(C)NC(=O)c1cc(COc2ccccc2OC)[nH]n1`, the cytotoxicity at 10 µM was -4.83%. As for `N#Cc1c(N)nc2c(c1C1CCOC1)CCc1cc(O)ccc1-2` (configuration not stated), the cytotoxicity at 10 µM came to 23.4%. Turning to `Cn1c(C(=O)N2CCc3[nH]cnc3C2C(=O)O)ccc1-c1ccccc1` (configuration not stated), the cytotoxicity at 10 µM is -0.392%.

`CCN(CC)C(=O)[C@@H]1C[C@H](N)CN1C(=O)c1cc2c([nH]c1=O)CCC2`: the cytotoxicity at 10 µM is -1.94%. To `Cc1cc(CN(C)CCC(O)c2ccccc2)nn1C` (configuration not stated) belongs -17.3%; to `O=C(NCCc1ccncc1)c1ccc(S(=O)(=O)NC2CCC2)cc1`, -7.54%; to `O=C(c1c[nH]nc1-c1cccc(F)c1)N1CCNC(c2ccccc2)C1` (configuration not stated), -3.68%. To `COc1ccc(C(=O)C2CCCN(Cc3ccncc3)C2)c(OC)c1` (configuration not stated) belongs -15.7%; to `CCCc1nc(C(C)(C)NC(=O)C2CC(=O)N(CCOC)C2)no1` (configuration not stated), -8.12%; to `CN(Cc1nccn1C)C1CCN(CCc2ccccn2)CC1`, -8.78%.

On to `COc1ccnc(N2CCN(C(=O)COCC(F)(F)F)CC2)n1`, for which the cytotoxicity at 10 µM was -9.36%. For `Cc1nc(C)n(CC2CCCCN2CC(=O)Nc2c(C)n[nH]c2C)n1` (configuration not stated) the value was -12.7%; for `CC(C(=O)NCc1ccnc(N2CCOCC2)c1)n1cccn1` (configuration not stated), -6.28%. On to `CC1CN(CCOc2cccc(C#N)c2)CCN1Cc1nccn1C` (configuration not stated), for which the cytotoxicity at 10 µM was -2.81%. For `Cc1nc2n(n1)CC(NCCC(=O)Nc1cc(C)on1)CC2` (configuration not stated) the value was -10.5%; for `CN(C)c1ncccc1CNS(=O)(=O)c1ccc(C(N)=O)cc1`, -4.08%; for `CC(C)(C)c1n[nH]c(C2CN(Cc3nnc(C4CC4)o3)CCO2)n1` (configuration not stated), -6.55%. To `Cc1cc(C)n(CC2CCCCN2C(=O)c2ccsc2)n1` (configuration not stated) belongs -10.3%. For `Cc1cnn(CC(C)NCc2csc(-c3ncccn3)n2)c1` (configuration not stated), the cytotoxicity at 10 µM is -6.94%. On to `CCCN(CC1COc2ccccc2O1)C(=O)CCn1cncn1` (configuration not stated), for which the cytotoxicity at 10 µM was -0.627%. Regarding `CCc1noc(C(C)N2CCN(Cc3nnc(C4CC4)o3)CC2)n1` (configuration not stated), the cytotoxicity at 10 µM is -4.79%.

As for `CC(C)c1nc(C(=O)N2CCCC(n3cncn3)C2)c[nH]1` (configuration not stated), the cytotoxicity at 10 µM is -2.48%. To `CCOCC(=O)N1CCC2(CC1)COCCN2CCN(C)C` belongs -0.464%; to `Cc1ccc2c(c1)C(NC(=O)N(C)C)CC21CCN(C(C)C)CC1` (configuration not stated), -0.493%; to `O=C(c1ccncc1F)N1CCc2ncnc(C3CC3)c2CC1`, -78.4%. For `O=C(Nc1ccccc1)C1CN(Cc2ccsc2)CC12CCOCC2` (configuration not stated) the value was 6.58%; for `Cc1ccc(CN2CCn3cc(CN(C)Cc4ccco4)nc3C2)o1`, -1.09%.

For `Cc1nnn2c1COC(CNCc1nccs1)C2` (configuration not stated), the cytotoxicity at 10 µM is 1.71%. On to `CN(C)C(=O)COC[C@]12COC[C@H]1CN(Cc1ccco1)C2`, for which the cytotoxicity at 10 µM was -0.522%. As to `CN(C)C(=O)N1CCOCC2(CCN(c3ccccn3)C2)C1` (configuration not stated), the cytotoxicity at 10 µM worked out at 1.6%.

These data come from ChEMBL document CHEMBL4513216, “Probing the Open Global Health Chemical Diversity Library for Multistage-Active Starting Points for Next-Generation Antimalarials” (ACS Infect Dis, 2020).
